Reference: ChEMBL document CHEMBL1125796, “Antitumor properties of 2(1H)-pyrimidinone riboside (zebularine) and its fluorinated analogues” (1991)
“And” between values parts separate entries of the source, which are not always exact repeats. Identical values can stand only once.

How the values were obtained:
Mus musculus [1] = assay: Percent increase in life span of drug-treated mice relative to tumored, vehicle treated controls at a dose of 500 mg/kg orally in the presence of 500 mg/kg of zebularine.; assay type: functional; conditions: po
In short: (§1)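 CDF1 mice were implanted ip with 10^6 L1210 cells on day 0. Oral treatment was given on day 1 only, 24 h after implantation. In combinations, the deaminase inhibitor was given as two 250 mg/kg doses 30 min apart, as one dose immediately before ara-C, or as half the dose 30 min before and half immediately after ara-C. %ILS was calculated versus vehicle-treated tumored controls.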

Mus musculus [2] = assay: Percent increase in life span of drug-treated mice relative to tumored, vehicle treated controls at a dose of 500 mg/kg oral treatment; assay type: functional; in short: as §1
Mus musculus [3] = assay: Percent increase in life span of drug-treated mice relative to tumored, vehicle treated controls at a dose of 100 mg/kg oral treatment; assay type: functional; in short: as §1
Mus musculus [4] = assay: Antitumor activity against L1210 tumor in mice, at a dose of 500 mg/kg peroral administration in the presence of 100 mg/kg of zebularine.; assay type: functional
Mus musculus [5] = assay: Antitumor activity against L1210 tumor in mice, at a dose of 500 mg/kg peroral administration.; assay type: functional; conditions: route oral
In short: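 CDF1 mice received L1210 leukemia ip. Treatment was oral on day 1 only, 24 h after implantation, with ara-C at 500 mg/kg. Zebularine was given as a single dose immediately before ara-C, or as divided doses (e.g. 2 × 250 mg/kg 30 min apart, or half 30 min before and half immediately after). Read-out was % increase in life span.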

Mus musculus [6] = assay: Antitumor activity against L1210 tumor in mice, at a dose of 500 mg/kg peroral administration in the presence of 10 mg/kg of zebularine.; assay type: functional
Mus musculus [7] = assay: Percent increase in life span of drug-treated mice relative to tumored, vehicle treated controls at a dose of 6.25 mg/kg ip.; assay type: functional
In short: (§2)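 Tumors implanted day 0: B16 melanoma as 0.5 mL of 1:10 brei into BDF1 mice; L1210 or P388 leukemia as 10^6 cells into CDF1 mice, ip or sc. Drug was given in physiologic saline by ip or oral route, QD 1-9. %ILS was calculated against saline-treated tumored controls, with body-weight change difference as the toxicity read-out. Six mice per dose in most experiments.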

Mus musculus [8] = assay: Percent increase in life span of drug-treated mice relative to tumored, vehicle treated controls at a dose of 3.13 mg/kg ip.; assay type: functional; in short: as §2
Mus musculus [9] = assay: Percent increase in life span of drug-treated mice relative to tumored, vehicle treated controls at a dose of 800 mg/kg oral administration
Mus musculus [10] = assay: Antitumor activity against P388 tumor in mice, at a dose of 600 mg/kg per ip administration.; assay type: functional; conditions: route intraperitoneal
In short: (§3)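 Tumors implanted ip on day 0: B16 melanoma (0.5 mL of 1:10 brei) in BDF1 mice, and L1210 or P388 leukemia (10^6 cells) in CDF1 mice. Compound was given ip in physiologic saline daily on days 1–9. Read-out was % increase in life span versus vehicle-treated tumored controls, with body-weight change difference also recorded. Six mice per dose, three in some P388 groups.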

Mus musculus [11] = assay: Antitumor activity against […] tumor in mice, at a dose of 400 mg/kg per ip administration.; assay type: functional; conditions: route intraperitoneal; in short: as §3
Mus musculus [12] = assay: Percent increase in life span of drug-treated mice relative to tumored, vehicle treated controls at a dose of 800 mg/kg, ip administration
Mus musculus [13] = assay: Antitumor activity against P388 tumor in mice, at a dose of 200 mg/kg per ip administration.; assay type: functional; conditions: route intraperitoneal; in short: as §3
Mus musculus [14] = assay: Antitumor activity against L1210 tumor in mice, at a dose of 800 mg/kg per ip administration.; assay type: functional; conditions: route intraperitoneal; in short: as §3
Mus musculus [15] = assay: Percent increase in life span of drug-treated mice relative to tumored, vehicle treated controls at a dose of 600 mg/kg ip.; assay type: functional; in short: as §2
Mus musculus [16] = assay: Antitumor activity against ara-c resistance L1210 tumor in mice, at a dose of 200 mg/kg per ip administration.; assay type: functional; conditions: route intraperitoneal
In short: (§4)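 An ara-C-resistant L1210 leukemia line (10^6 cells) was implanted ip on day 0 in CDF1 mice. Compound was given ip in physiologic saline daily on days 1–9. Read-out was % increase in life span versus saline-treated tumored controls, plus body-weight change difference.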

Mus musculus [17] = assay: Percent increase in life span of drug-treated mice relative to tumored, vehicle treated controls at a dose of 1600 mg/kg orally.; conditions: oral
Mus musculus [18] = assay: Antitumor activity against L1210 tumor in mice, at a dose of 1600 mg/kg per oral administration.
Mus musculus [19] = assay: Antitumor activity against B16 tumor in mice, at a dose of 400 mg/kg per ip administration.; assay type: functional; conditions: route intraperitoneal; in short: as §3
Mus musculus [20] = assay: Percent increase in life span of drug-treated mice relative to tumored, vehicle treated controls at a dose of 800 mg/kg ip.; assay type: functional; conditions: 800 mg/kg; in short: as §2
Mus musculus [21] = assay: Antitumor activity against L1210 tumor in mice, at a dose of 400 mg/kg per ip administration.; assay type: functional; conditions: route intraperitoneal; in short: as §3
Mus musculus [22] = assay: Antitumor activity against B16 tumor in mice, at a dose of 200 mg/kg per ip administration.; assay type: functional; conditions: route intraperitoneal; in short: as §3
Mus musculus [23] = assay: (§5) Antitumor activity against P388 tumor in mice, at a dose of 400 mg/kg per ip administration.; assay type: functional; conditions: route intraperitoneal; in short: as §3
Mus musculus [24] = assay: Antitumor activity against B16 tumor in mice, at a dose of 800 mg/kg per ip administration.; assay type: functional; conditions: route intraperitoneal; in short: as §3
Mus musculus [25] = assay: Antitumor activity against ara-c resistance L1210 tumor in mice, at a dose of 800 mg/kg per ip administration.; assay type: functional; conditions: route intraperitoneal; in short: as §4
Mus musculus [26] = assay: Antitumor activity against ara-c resistance L1210 tumor in mice, at a dose of 400 mg/kg per ip administration.; assay type: functional; conditions: route intraperitoneal; in short: as §4
Mus musculus [27] = assay: as §5; assay type: functional; conditions: route intraperitoneal; in short: as §3; remark: listed apart in the source
Mus musculus [28] = assay: Percent increase in life span of drug-treated mice relative to tumored, vehicle treated controls at a dose of 200 mg/kg ip.; assay type: functional; in short: as §2
Mus musculus [29] = assay: Percent increase in life span of drug-treated mice relative to tumored, vehicle treated controls at a dose of 400 mg/kg ip.; assay type: functional; conditions: 400 mg/kg; in short: as §2

For Nc1ccn([C@@H]2O[C@H](CO)[C@@H](O)[C@@H]2O)c(=O)n1 [CYTARABINE], the ILS at 500 mg/kg (Mus musculus [1]) was 74%, the ILS (Mus musculus [2]) was 44% and 74% and 80% and the ILS (Mus musculus [3]; 100 mg/kg) was 68%. It also gave an ILS at 100 mg/kg (Mus musculus [3]; Mus musculus, po) of 68%, a Weight change difference (Mus musculus [4]) of -1 g and a Weight change difference (Mus musculus [5]) of -0.5 g. For the same compound, the Weight change difference (Mus musculus [6]) was -2.2 g.
Compound OC[C@H]1O[C@@H](n2cnc3cncnc32)[C@H](O)[C@@H]1O [NEBULARINE] has an ILS (Mus musculus [7]; 6.25 mg/kg) of 34%, an ILS at 6.25 mg/kg (Mus musculus [7]; Mus musculus, ip) of 40% and an ILS (Mus musculus [8]; 3.13 mg/kg) of 52%. For the same compound, the ILS at 3.13 mg/kg (Mus musculus [8]; Mus musculus, ip) was 60%.
In the case of O=c1ncccn1[C@@H]1O[C@H](CO)[C@@H](O)[C@H]1O [ZEBULARINE], the ILS at 800 mg/kg (Mus musculus [9]) is reported as 81%, the Weight change difference (Mus musculus [10]) is reported as -1.3 g and the Weight change difference (Mus musculus [11]) is reported as -2.1 g. For the same compound, the ILS at 800 mg/kg (Mus musculus [12]) was 110%, the Weight change difference (Mus musculus [13]) was -2 g and -0.7 g and the Weight change difference (Mus musculus [14]) was -2.8 g. It also gave an ILS at 600 mg/kg (Mus musculus [15]) of 45%, a Weight change difference (Mus musculus [16]) of -1.6 g and an ILS at 1600 mg/kg (Mus musculus [17]) of 112%. The Weight change difference (Mus musculus [18]) was -2.3 g, the Weight change difference (Mus musculus [19]) was -0.1 g and -0.2 g and the ILS (Mus musculus [20]) was 77% [middle of 5 runs]. The Weight change difference (Mus musculus [21]) was -0.4 g, the Weight change difference (Mus musculus [22]) was -0.5 g and the Weight change difference (Mus musculus [23]) was -1.2 g. It also gave a Weight change difference (Mus musculus [24]) of 0 g, a Weight change difference (Mus musculus [25]) of -3.4 g and a Weight change difference (Mus musculus [26]) of -1.8 g. For the same compound, the Weight change difference (Mus musculus [27]) was -2.3 g, the ILS (Mus musculus [28]; 200 mg/kg) was 34% and 25% and 40% and the ILS at 200 mg/kg (Mus musculus [28]; Mus musculus, ip) was 36%. For the same compound, the ILS (Mus musculus [29]) was 66% [middle of 7 runs].
